PAE, MIC and fraction unbound data for one compound are collected here from ChEMBL document CHEMBL1629663, “Postantibiotic effects of telavancin against 16 gram-positive organisms” (Antimicrob Agents Chemother, 2009).

For data set [1], the system named is Staphylococcus aureus. Nature of the data set: Antimicrobial activity against vancomycin-susceptible-, methicillin-resistant Staphylococcus aureus 1307 assessed as time required to induce post antibiotic sub-MIC effect at 0.2 times MIC pre-exposed to Telavancin […] by plate counting method. Type of data set: functional. The method in brief: (§1)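 After 1 h preexposure to 10× MIC at 35°C and 1:1,000 dilution, cultures were split, and drug was re-added to final 0.2, 0.3 or 0.4× MIC, with a drug-free tube. Viable counts were taken every 2 h until McFarland 1 turbidity. Duration was derived from log10 CFU/ml versus time curves. Two experiments were run, each with a new inoculum.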

Data set [2] has as its system Staphylococcus aureus. Nature of the data set: Antimicrobial activity against vancomycin-susceptible-, methicillin-resistant Staphylococcus aureus ATCC 33591 assessed as time required to induce post antibiotic sub-MIC effect at 0.2 times MIC pre-exposed to Telavancin […] by plate counting method. Type of data set: functional. Put shortly:
as §1

The test system of data set [3] is Staphylococcus aureus. Nature of the data set: Antimicrobial activity against vancomycin-susceptible-, methicillin-resistant Staphylococcus aureus 1307 assessed as time required to induce sub-MIC effect at 0.4 times MIC exposed for 2 hrs by plate counting method. The class given is functional. The method in brief:
(§2)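 Sub-MIC effect: cultures not preexposed to drug were diluted and handled as in the PA-SME procedure in Mueller-Hinton broth with final 0.2, 0.3 or 0.4× MIC, plus a drug-free control. Viable plate counts were taken every 2 h until McFarland 1 turbidity. Duration was derived from growth curves. Two experiments were run, each with a new inoculum.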

In data set [4] the test system is Staphylococcus aureus. Nature of the data set: Antimicrobial activity against heterogenous vancomycin-intermediate-, methicillin-resistant Staphylococcus aureus 618 assessed as time required to induce sub-MIC effect at 0.2 times MIC exposed for 2 hrs by plate counting method. The class given is functional. Put shortly: (§3)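 SME, viable plate count method: no prior drug exposure. About 5 × 10^6 CFU/ml in Mueller-Hinton broth at 35°C received 0.2, 0.3 or 0.4× MIC, alongside a drug-free tube. Counts were taken at the start, then every 2 h until McFarland no. 1 turbidity, as log10 CFU/ml against time. Two separate experiments, each with a new inoculum.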

Data set [5] deals with Streptococcus pyogenes. Nature of the data set: Antimicrobial activity against Streptococcus pyogenes HMC 414 assessed as time required to induce sub-MIC effect at 0.2 times MIC exposed for 2 hrs by plate counting method. The class given is functional. The method in brief:
(§4)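 Unexposed Mueller-Hinton broth cultures (about 5 × 10^6 CFU/ml, 35°C) were handled as in the PA-SME set but without the 10× MIC pre-exposure. They were diluted 1:1,000, then given telavancin at final 0.2, 0.3 or 0.4× MIC, with a drug-free control. Viable counts were taken every 2 h until McFarland no. 1 turbidity. Effect duration comes from log10 CFU/ml-time plots; two separate experiments with new inocula.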

The test system of data set [6] is Staphylococcus aureus. Nature of the data set: Antimicrobial activity against heterogenous vancomycin-intermediate-, methicillin-resistant Staphylococcus aureus 618 assessed as time required to induce sub-MIC effect at 0.4 times MIC […] by plate counting method. Type of data set: functional. The method in brief: as §3
Data set [7] has as its system Staphylococcus aureus. Nature of the data set: Antimicrobial activity against heterogenous vancomycin-intermediate-, methicillin-resistant Staphylococcus aureus 873 assessed as time required to induce post antibiotic sub-MIC effect at 0.3 times MIC […] by plate counting method. The class given is functional. Put shortly: (§5)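 PAE was first induced with 10× MIC for 1 h at 35°C (inoculum about 5 × 10^6 CFU/ml, Mueller-Hinton broth) and ended by 1:1,000 dilution. Cultures were then split and given 0.2, 0.3 or 0.4× MIC, with one tube left without drug. Viable counts were taken before exposure, after dilution, then every 2 h until McFarland no. 1 turbidity. Two separate experiments, each with a new inoculum.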

In data set [8] the test system is Streptococcus pyogenes. Nature of the data set: Antimicrobial activity against Streptococcus pyogenes HMC 414 assessed as time required to induce post antibiotic sub-MIC effect at 0.4 times MIC […] by plate counting method. Type of data set: functional. Put shortly:
(§6)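 Mueller-Hinton broth cultures of about 5 × 10^6 CFU/ml were pre-exposed to telavancin at 10× MIC for 1 h at 35°C, then diluted 1:1,000. Telavancin was re-added to final 0.2, 0.3 or 0.4× MIC, alongside a drug-free tube. Viable counts were taken before exposure, after dilution, then every 2 h until McFarland no. 1 turbidity. Duration comes from log10 CFU/ml-versus-time plots; two separate experiments with fresh inocula.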

Data set [9] deals with Staphylococcus aureus. Nature of the data set: Antimicrobial activity against vancomycin-intermediate-, methicillin-resistant Staphylococcus aureus 770 assessed as post-antibiotic effect at 10 times MIC pre-exposed to Telavancin for 1 hr by plate counting method. Type of data set: functional. Put shortly:
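Viable plate count method in Mueller-Hinton broth. Direct colony suspension inoculum of about 5 × 10^6 CFU/ml was exposed to 10× MIC for 1 h at 35°C in a shaking water bath, then diluted 1:1,000 to remove drug. Counts were taken before exposure, at 0 h, then every 2 h until McFarland no. 1 turbidity. PAE = T − C, the time to a 1 log10 rise versus an unexposed growth control.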

The test system of another data set is Enterococcus faecalis. Nature of the data set: Antimicrobial activity against Enterococcus faecalis ATCC 29212 assessed as time required to induce post antibiotic sub-MIC effect at 0.3 times MIC […] by plate counting method. The class given is functional. Put shortly: as §6
In data set [10] the test system is Staphylococcus aureus. Nature of the data set: Antimicrobial activity against vancomycin-susceptible-, methicillin-resistant Staphylococcus aureus 1130 assessed as time required to induce post antibiotic sub-MIC effect at 0.2 times MIC pre-exposed to Telavancin for […] by plate counting method. The class given is functional. The method in brief: as §1
For data set [11], the system named is Streptococcus pyogenes. Nature of the data set: Antimicrobial activity against Streptococcus pyogenes HMC 414 assessed as time required to induce sub-MIC effect at 0.4 times MIC exposed for 2 hrs by plate counting method. The class given is functional. The method in brief: as §4
Data set [12] has as its system Staphylococcus aureus. Nature of the data set: Antimicrobial activity against vancomycin-intermediate-, methicillin-resistant Staphylococcus aureus 1984 assessed as time required to induce sub-MIC effect at 0.4 times MIC […] by plate counting method. The class given is functional. The method in brief: as §3
The subject of data set [13] is Staphylococcus aureus. Nature of the data set: Antimicrobial activity against vancomycin-intermediate-, methicillin-resistant Staphylococcus aureus 1984 assessed as time required to induce sub-MIC effect at 0.3 times MIC exposed for 2 hrs by plate counting method. Type of data set: functional. Put shortly:
as §3

Data set [14] deals with Staphylococcus aureus. Nature of the data set: Antimicrobial activity against heterogenous vancomycin-intermediate-, methicillin-resistant Staphylococcus aureus 873 by microdilution method. The class given is functional. (Dilution methods test growth across graded concentrations, often in twofold steps.)
Data set [15] has as its system Staphylococcus aureus. Nature of the data set: Antimicrobial activity against vancomycin-susceptible-, methicillin-resistant Staphylococcus aureus 1306 assessed as time required to induce post antibiotic sub-MIC effect at 0.2 times MIC pre-exposed to Telavancin […] by plate counting method. The class given is functional. Put shortly: as §1
For data set [16], the system named is Staphylococcus aureus. Nature of the data set: Antimicrobial activity against vancomycin-intermediate-, methicillin-resistant Staphylococcus aureus 1287 assessed as time required to induce post antibiotic sub-MIC effect at 0.4 times MIC […] by plate counting method. The class given is functional. Put shortly: as §5
The test system of data set [17] is Staphylococcus aureus. Nature of the data set: Antimicrobial activity against vancomycin-susceptible-, methicillin-resistant Staphylococcus aureus 1307 assessed as time required to induce post antibiotic sub-MIC effect at 0.3 times MIC […] by plate counting method. Type of data set: functional. Put shortly:
as §1

Data set [18] has as its system Staphylococcus aureus. Nature of the data set: Antimicrobial activity against vancomycin-susceptible-, methicillin-resistant Staphylococcus aureus 1306 by microdilution method. The class given is functional.
For data set [19], the system named is Staphylococcus aureus. Nature of the data set: Antimicrobial activity against vancomycin-susceptible-, methicillin-resistant Staphylococcus aureus 1130 assessed as time required to induce sub-MIC effect at 0.3 times MIC exposed for 2 hrs by plate counting method. The class given is functional. Put shortly:
as §2

Data set [20] can be described thus: Protein binding healthy human serum. Conditions: read-out: PB. The class given is ADME, cell-free.
In data set [21] the test system is Staphylococcus aureus. Nature of the data set: Antimicrobial activity against vancomycin-susceptible-, methicillin-resistant Staphylococcus aureus 1307 by microdilution method. Type of data set: functional.
Data set [22] has as its system Staphylococcus aureus. Nature of the data set: Antimicrobial activity against vancomycin-susceptible-, methicillin-resistant Staphylococcus aureus ATCC 33591 assessed as time required to induce sub-MIC effect at 0.2 times MIC exposed for 2 hrs by plate counting method. The class given is functional. The method in brief:
as §2

The structures appear in SMILES notation. Values after ≈ are worked out from the molar mass of the structure shown.

Take `CCCCCCCCCCNCCN[C@@]1(C)C[C@H](O[C@H]2[C@H](Oc3c4cc5cc3Oc3ccc(cc3Cl)[C@@H](O)[C@@H](NC(=O)[C@@H](CC(C)C)NC)C(=O)N[C@@H](CC(N)=O)C(=O)N[C@H]5C(=O)N[C@H]3C(=O)N[C@H](C(=O)N[C@H](C(=O)O)c5cc(O)c(CNCP(=O)(O)O)c(O)c5-c5cc3ccc5O)[C@H](O)c3ccc(c(Cl)c3)O4)O[C@H](CO)[C@@H](O)[C@@H]2O)O[C@@H](C)[C@H]1O` [TELAVANCIN]: the PAE in the data set on Staphylococcus aureus [1] turned out to be 6 h; with Staphylococcus aureus [2], 7.7 h; in the data set on Staphylococcus aureus [3], 6.3 h; in the data set with Staphylococcus aureus [4], 0.3 h; in the data set with Streptococcus pyogenes [5], 0 h; in the data set with Staphylococcus aureus [6] it was 2.3 h. In addition, the PAE in the data set on Staphylococcus aureus [7] is 4.8 h; in the data set with Streptococcus pyogenes [8], more than 10.7 h; in the data set on Staphylococcus aureus [9], 1.6 h; in the data set with Enterococcus faecalis it was more than 10.7 h; in the data set with Staphylococcus aureus [10], 5.4 h; in the data set with Streptococcus pyogenes [11], 0.4 h. Besides, the PAE in the data set on Staphylococcus aureus [12] is 10 h; with Staphylococcus aureus [13] it was 2.6 h; with Staphylococcus aureus [15], 2.9 h; in the data set on Staphylococcus aureus [16] it was more than 10 h; in the data set on Staphylococcus aureus [17], more than 10.5 h; in the data set on Staphylococcus aureus [19], 2 h. Besides, the PAE with Staphylococcus aureus [22] is 0.3 h. For the same compound, the MIC against Staphylococcus aureus [14], with Staphylococcus aureus [18] and with Staphylococcus aureus [21] was 0.12 µg/mL (≈ 0.0684 µM) each time. In addition, in data set [20], the fraction unbound is not above 0.1.
